# Reference: ChEMBL document CHEMBL4406821, “Novel dual inhibitors targeting CDK4 and VEGFR2 synergistically suppressed cancer progression and angiogenesis” (Eur J Med Chem, 2019)
# Activity calls are given as the source filed them. The rule behind the calls is not given here.
# Tests used:
# HeLa = test: Induction of apoptosis in human HeLa cells at 40 nM incubated for 48 hrs by annexin V FITC and propidium iodide staining based flow cytometry; format: functional, cell-based
# How it was run: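 Cells were treated for 48 h, stained with FITC Annexin V and PI, and analyzed by flow cytometry to count early and late apoptotic cells.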
# [1] = molecular target: Serine/threonine-protein kinase Nek9 (Homo sapiens) (UniProt Q8TD19); test: Inhibition of recombinant human NEK9 (1 to 324 residues) at 1 uM using myelin basic protein as substrate incubated for 40 mins in presence of [gamma-33P]-ATP by scintillation counting method relative to control
# [2] = molecular target: Serine/threonine-protein kinase B-raf (Homo sapiens) (UniProt P15056); test: Inhibition of recombinant human B-Raf (416 to end residues) at 1 uM using myelin as substrate incubated for 40 mins in presence of [gamma-33P]-ATP by scintillation counting method relative to control
# How it was run: (§1)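 Kinase panel profiling at 1 μM performed by Eurofins KinaseProfiler; percent inhibition reported as mean of two independent experiments.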
# [3] = molecular target: Angiopoietin-1 receptor (Homo sapiens) (UniProt Q02763); test: Inhibition of recombinant human TIE2 (771 to end residues) at 1 uM using EFPIYDFLPAKKK as substrate incubated for 40 mins in presence of [gamma-33P]-ATP by scintillation counting method relative to control
# [4] = Toxicity in NOD/SCID BALB/c mouse xenografted with human SiHa cells assessed as effect on blood parameter by measuring PCT at 40 mg/kg, po administered once two days for 4 times by hematology analyzer; format: organism-based; details: in vivo
# [5] = molecular target: Serine/threonine-protein kinase 26 (Homo sapiens) (UniProt Q9P289); test: Inhibition of recombinant human MST4 (4 to 304 residues) at 1 uM using RLGRDKYKTLRQIRQ as substrate incubated for 40 mins in presence of [gamma-33P]-ATP by scintillation counting method relative to control
# [6] = molecular target: Serine/threonine-protein kinase A-Raf (Homo sapiens) (UniProt P10398); test: Inhibition of recombinant human A-Raf (273 to end residues) at 1 uM using myelin as substrate incubated for 40 mins in presence of [gamma-33P]-ATP by scintillation counting method relative to control; how it was run: as §1
# [7] = molecular target: Tyrosine-protein kinase FRK (Homo sapiens) (UniProt P42685); test: Inhibition of recombinant human PTK5 (218 to end residues) at 1 uM using GGEEEEYFELVKKKK as substrate incubated for 40 mins in presence of [gamma-33P]-ATP by scintillation counting method relative to control
# [8] = Toxicity in NOD/SCID BALB/c mouse xenografted with human SiHa cells assessed as effect on blood parameter by measuring RDW at 40 mg/kg, po administered once two days for 4 times by hematology analyzer; format: organism-based; details: in vivo
# [9] = molecular target: Rhodopsin kinase GRK1 (Homo sapiens) (UniProt Q15835); test: Inhibition of recombinant human full length GRK1 at 1 uM using KKKKERLLDDRHDSGLDSMKDEE as substrate incubated for 40 mins in presence of [gamma-33P]-ATP by scintillation counting method relative to control
# [10] = AUC (0 to infinity) in Sprague-Dawley rat at 10 mg/kg, iv by HPLC-MS analysis; format: ADME, organism-based; design: dose 10 mg/kg, route intravenous, time infinity; details: in vivo
# How it was run: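 Rats fitted with jugular vein catheters for serial blood sampling. Compound dissolved in saline with 5% (v/v) DMSO and given as a single 10 mg/kg dose iv or po after an overnight fast, n = 5 per group. Plasma isolated at once and measured by HPLC with tandem MS detection. Parameters derived by noncompartmental fitting.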
# [11] = molecular target: Receptor tyrosine-protein kinase erbB-4 (Homo sapiens) (UniProt Q15303); test: Inhibition of recombinant human ERBB4 (706 to 991 residues) at 1 uM using poly (Glu, Tyr) 4:1 as substrate incubated for 40 mins in presence of [gamma-33P]-ATP by scintillation counting method relative to control
# How it was run: (§2)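 Tested at a single 1 uM in an outsourced commercial kinase-profiling panel, read as percent inhibition. Each value is the mean of two independent experiments.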
# [12] = molecular target: Myosin-IIIb (Homo sapiens) (UniProt Q8WXR4); test: Inhibition of recombinant human MYO3B (1 to 326 residues) at 1 uM using RLGRDKYKTLRQIRQ as substrate incubated for 40 mins in presence of [gamma-33P]-ATP by scintillation counting method relative to control
# [13] = molecular target: Protein kinase C iota type (Homo sapiens) (UniProt P41743); test: Inhibition of recombinant human full length PKCiota at 1 uM using ERMRPRKRQGSVRRRV as substrate incubated for 40 mins in presence of [gamma-33P]-ATP by scintillation counting method relative to control
# [14] = molecular target: Dual specificity mitogen-activated protein kinase kinase 3 (Homo sapiens) (UniProt P46734); test: Inhibition of recombinant human MKK3 at 1 uM incubated for 40 mins in presence of [gamma-33P]-ATP by scintillation counting method relative to control
# T47D = test: Induction of apoptosis in human T47D cells assessed as decrease in Rb phosphorylation incubated for 48 hrs by Western blot analysis; format: functional, cell-based
# How it was run: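 Cancer cells were exposed to graded concentrations for 48 h, washed three times in PBS and lysed in RIPA buffer. Immunoblots were probed with anti-Rb, anti-phospho-Rb, anti-Ki67 and anti-Bcl-2, each at 1:1000. β-actin served as loading control.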
# [15] = molecular target: Serine/threonine-protein kinase D1 (Homo sapiens) (UniProt Q15139); test: Inhibition of recombinant human full length PKCmu at 1 uM using KKLNRTLSVA as substrate incubated for 40 mins in presence of [gamma-33P]-ATP by scintillation counting method relative to control
# [16] = molecular target: Glycogen synthase kinase-3 alpha (Homo sapiens) (UniProt P49840); test: Inhibition of recombinant human GSK3alpha (2 to end residues) at 1 uM using YRRAAVPPSPSLSRHSSPHQS(p) EDEEE as substrate incubated for 40 mins in presence of [gamma-33P]-ATP by scintillation counting method relative to control; how it was run: as §2
# SiHa = test: Antiangiogenic activity against human SiHa cells xenografted in orally dosed NOD/SCID BALB/c mouse assessed as reduction in CD31 expression measured after 21 days by hematoxylin and eosin staining based immunohistochemistry; format: functional, organism-based
# How it was run: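 Female NOD/SCID Balb/c mice, 6–8 weeks old, received 2×10^6 SiHa cells subcutaneously in the right flank. Once tumors reached 100 mm³, mice were randomized, 5 per group, and gavaged once daily for 21 days. Formalin-fixed, paraffin-embedded tumor sections were stained with Ki67 or CD31 antibody (1:100, 4 °C overnight), then biotin secondary and ABC-peroxidase/DAB, with hematoxylin counterstain.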
# [17] = molecular target: Platelet-derived growth factor receptor alpha (Homo sapiens) (UniProt P16234); test: Inhibition of recombinant human PDGFRalpha (550 to end residues) at 1 uM using poly(Glu, Tyr) 4:1 as substrate incubated for 40 mins in presence of [gamma-33P]-ATP by scintillation counting method relative to control; how it was run: as §2
# [18] = molecular target: Fibroblast growth factor receptor 4 (Homo sapiens) (UniProt P22455); test: Inhibition of recombinant human FGFR4 (442 to 755 residues) at 1 uM using poly(Glu, Tyr) 4:1 as substrate incubated for 40 mins in presence of [gamma-33P]-ATP by scintillation counting method relative to control; how it was run: as §2
# Sequence of Platelet-derived growth factor receptor alpha (Homo sapiens) (P16234 whole entry, the tested form may be a part): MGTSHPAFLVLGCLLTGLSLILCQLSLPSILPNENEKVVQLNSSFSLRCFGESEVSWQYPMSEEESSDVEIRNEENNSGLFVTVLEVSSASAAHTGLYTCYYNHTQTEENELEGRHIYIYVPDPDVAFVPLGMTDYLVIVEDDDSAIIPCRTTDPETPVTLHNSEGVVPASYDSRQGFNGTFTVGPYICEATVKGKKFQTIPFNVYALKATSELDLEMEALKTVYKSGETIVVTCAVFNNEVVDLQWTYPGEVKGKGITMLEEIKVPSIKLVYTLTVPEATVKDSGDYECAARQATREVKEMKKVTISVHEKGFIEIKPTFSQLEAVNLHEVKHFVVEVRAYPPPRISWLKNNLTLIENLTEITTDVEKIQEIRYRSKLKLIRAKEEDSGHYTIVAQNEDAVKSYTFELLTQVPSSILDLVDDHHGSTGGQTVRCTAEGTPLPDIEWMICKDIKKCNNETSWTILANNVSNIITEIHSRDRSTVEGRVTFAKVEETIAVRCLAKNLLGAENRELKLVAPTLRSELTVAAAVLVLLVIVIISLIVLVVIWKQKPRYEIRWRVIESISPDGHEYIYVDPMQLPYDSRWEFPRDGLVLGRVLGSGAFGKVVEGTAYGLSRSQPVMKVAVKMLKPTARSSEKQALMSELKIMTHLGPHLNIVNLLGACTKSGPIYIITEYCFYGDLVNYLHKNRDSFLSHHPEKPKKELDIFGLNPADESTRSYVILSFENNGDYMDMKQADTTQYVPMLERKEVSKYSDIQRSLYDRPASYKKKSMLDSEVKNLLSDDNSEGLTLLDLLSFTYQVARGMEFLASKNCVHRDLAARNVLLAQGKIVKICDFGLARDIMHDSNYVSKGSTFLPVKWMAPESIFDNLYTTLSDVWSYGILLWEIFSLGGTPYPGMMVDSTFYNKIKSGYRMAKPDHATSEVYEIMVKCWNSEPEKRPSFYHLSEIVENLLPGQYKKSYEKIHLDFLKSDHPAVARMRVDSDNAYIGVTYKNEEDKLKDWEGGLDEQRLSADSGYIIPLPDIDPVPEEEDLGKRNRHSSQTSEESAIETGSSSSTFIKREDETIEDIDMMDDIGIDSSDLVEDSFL
# Sequence of Angiopoietin-1 receptor (Homo sapiens) (Q02763 whole entry): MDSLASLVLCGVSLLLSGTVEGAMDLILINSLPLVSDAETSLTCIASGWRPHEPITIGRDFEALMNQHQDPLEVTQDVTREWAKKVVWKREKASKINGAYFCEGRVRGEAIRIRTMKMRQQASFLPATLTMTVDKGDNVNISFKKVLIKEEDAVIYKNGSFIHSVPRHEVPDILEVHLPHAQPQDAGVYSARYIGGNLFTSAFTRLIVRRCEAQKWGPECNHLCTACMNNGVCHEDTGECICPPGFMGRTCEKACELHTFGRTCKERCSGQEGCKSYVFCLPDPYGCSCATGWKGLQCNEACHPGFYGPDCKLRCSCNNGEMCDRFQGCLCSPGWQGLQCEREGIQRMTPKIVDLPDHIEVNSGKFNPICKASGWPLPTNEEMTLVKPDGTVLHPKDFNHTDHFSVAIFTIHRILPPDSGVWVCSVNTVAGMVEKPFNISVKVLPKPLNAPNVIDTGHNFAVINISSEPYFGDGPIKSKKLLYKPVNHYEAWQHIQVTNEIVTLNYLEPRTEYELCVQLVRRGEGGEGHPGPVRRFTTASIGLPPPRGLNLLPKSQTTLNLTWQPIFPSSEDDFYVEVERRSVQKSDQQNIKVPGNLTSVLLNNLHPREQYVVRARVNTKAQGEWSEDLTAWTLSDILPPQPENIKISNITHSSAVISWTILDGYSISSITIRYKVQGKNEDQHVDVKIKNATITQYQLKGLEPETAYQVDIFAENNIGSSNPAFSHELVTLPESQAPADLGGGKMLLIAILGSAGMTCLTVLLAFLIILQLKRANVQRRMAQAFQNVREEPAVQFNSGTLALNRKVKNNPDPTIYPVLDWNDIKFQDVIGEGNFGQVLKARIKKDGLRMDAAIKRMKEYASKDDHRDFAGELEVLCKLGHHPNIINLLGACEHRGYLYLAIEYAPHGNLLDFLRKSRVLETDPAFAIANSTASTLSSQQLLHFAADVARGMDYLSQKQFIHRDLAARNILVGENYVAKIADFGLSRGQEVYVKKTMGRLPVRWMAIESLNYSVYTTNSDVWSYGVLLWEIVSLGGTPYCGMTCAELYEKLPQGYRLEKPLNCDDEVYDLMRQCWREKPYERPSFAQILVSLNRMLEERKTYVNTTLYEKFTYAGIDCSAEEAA
# Sequence of Rhodopsin kinase GRK1 (Homo sapiens) (Q15835 whole entry): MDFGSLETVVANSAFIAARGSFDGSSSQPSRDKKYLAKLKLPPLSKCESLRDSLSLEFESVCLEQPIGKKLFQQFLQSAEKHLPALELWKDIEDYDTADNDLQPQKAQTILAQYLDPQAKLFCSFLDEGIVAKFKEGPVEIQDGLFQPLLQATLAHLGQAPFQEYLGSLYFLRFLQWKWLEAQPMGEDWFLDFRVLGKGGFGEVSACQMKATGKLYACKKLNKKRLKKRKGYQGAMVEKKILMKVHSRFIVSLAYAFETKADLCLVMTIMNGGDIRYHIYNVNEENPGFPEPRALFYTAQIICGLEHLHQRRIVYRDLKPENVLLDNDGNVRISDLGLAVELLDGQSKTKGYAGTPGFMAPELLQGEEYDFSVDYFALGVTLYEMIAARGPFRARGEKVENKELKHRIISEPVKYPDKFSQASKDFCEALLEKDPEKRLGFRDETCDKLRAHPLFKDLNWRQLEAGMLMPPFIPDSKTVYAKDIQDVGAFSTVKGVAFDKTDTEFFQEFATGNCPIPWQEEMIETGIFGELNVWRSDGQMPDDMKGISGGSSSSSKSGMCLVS
# Sequence of Tyrosine-protein kinase FRK (Homo sapiens) (P42685 whole entry): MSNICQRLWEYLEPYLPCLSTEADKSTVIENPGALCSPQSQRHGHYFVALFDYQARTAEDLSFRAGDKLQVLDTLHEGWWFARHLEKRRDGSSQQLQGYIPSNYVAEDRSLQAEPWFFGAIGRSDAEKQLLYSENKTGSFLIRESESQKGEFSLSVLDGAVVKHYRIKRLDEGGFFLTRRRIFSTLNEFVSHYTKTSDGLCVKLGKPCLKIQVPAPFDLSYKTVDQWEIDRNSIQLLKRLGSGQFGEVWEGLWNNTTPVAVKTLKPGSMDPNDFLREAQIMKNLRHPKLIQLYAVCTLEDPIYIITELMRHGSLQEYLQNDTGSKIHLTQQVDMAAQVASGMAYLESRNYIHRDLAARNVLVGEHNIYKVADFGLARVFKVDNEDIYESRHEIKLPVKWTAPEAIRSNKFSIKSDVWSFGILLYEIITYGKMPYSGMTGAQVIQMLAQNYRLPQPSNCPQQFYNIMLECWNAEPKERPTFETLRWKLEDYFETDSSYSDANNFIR
# Sequence of Serine/threonine-protein kinase Nek9 (Homo sapiens) (Q8TD19 whole entry, the tested form may be a part): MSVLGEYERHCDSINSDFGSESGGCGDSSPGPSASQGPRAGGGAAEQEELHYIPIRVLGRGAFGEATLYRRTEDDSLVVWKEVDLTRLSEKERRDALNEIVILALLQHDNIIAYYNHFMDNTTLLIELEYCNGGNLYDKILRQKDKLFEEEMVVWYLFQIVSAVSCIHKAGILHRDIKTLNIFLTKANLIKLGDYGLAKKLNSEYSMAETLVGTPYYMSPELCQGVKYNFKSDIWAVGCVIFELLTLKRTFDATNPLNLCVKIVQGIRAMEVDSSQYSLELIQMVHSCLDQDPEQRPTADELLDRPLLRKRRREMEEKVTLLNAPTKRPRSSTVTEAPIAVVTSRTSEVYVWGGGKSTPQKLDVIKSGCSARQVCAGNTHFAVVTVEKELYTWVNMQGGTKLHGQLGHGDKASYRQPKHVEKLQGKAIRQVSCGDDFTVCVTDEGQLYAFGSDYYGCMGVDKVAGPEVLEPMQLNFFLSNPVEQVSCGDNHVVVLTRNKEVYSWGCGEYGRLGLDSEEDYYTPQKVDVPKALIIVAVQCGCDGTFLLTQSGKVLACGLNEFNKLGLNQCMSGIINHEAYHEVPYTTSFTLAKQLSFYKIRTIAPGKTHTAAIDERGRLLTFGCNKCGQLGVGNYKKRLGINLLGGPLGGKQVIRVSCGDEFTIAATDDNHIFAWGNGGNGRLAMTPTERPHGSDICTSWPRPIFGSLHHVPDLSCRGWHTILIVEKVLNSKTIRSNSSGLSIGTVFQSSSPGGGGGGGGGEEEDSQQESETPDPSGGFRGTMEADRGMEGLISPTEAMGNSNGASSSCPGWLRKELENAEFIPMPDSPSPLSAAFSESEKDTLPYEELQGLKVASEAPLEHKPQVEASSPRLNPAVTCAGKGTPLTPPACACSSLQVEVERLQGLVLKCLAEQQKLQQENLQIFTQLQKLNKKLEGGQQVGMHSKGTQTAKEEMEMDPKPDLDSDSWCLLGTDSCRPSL
# Sequence of Glycogen synthase kinase-3 alpha (Homo sapiens) (P49840 2-483 limits assumed): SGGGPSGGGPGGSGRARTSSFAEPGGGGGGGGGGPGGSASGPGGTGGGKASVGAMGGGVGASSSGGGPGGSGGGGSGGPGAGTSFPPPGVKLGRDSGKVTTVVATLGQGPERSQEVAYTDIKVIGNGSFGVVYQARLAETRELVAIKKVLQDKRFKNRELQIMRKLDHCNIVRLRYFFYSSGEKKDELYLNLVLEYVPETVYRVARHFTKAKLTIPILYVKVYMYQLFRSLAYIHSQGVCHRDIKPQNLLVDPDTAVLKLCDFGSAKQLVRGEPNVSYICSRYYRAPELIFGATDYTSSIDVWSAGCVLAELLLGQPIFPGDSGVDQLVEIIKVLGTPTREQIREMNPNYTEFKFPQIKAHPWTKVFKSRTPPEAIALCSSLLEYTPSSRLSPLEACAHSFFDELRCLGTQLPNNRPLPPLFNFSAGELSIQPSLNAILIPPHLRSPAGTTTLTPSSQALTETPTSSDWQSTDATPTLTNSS
smiles,measurement,setting,value
COc1cc2nccc(Oc3ccc(NC(=O)C4(C(=O)Nc5ccc(F)cc5)CC4)cc3)c2cc1OC [CABOZANTINIB],Activity,HeLa,Active
Cc1ccc(NC(=O)C2(C(=O)Nc3ccc(Nc4ncc(F)c(-c5cc(F)c6nc(C)n(C(C)C)c6c5)n4)cc3)CC2)cc1,inhibition,[1],71%
same,inhibition,[2],32%
same,inhibition,[3],23%
same,Activity,[4],Non-Toxic
same,inhibition,[5],48%
same,inhibition,[6],19%
same,inhibition,[7],10%
same,Activity,[8],Non-Toxic
same,inhibition,[9],8%
same,AUC(0-inf),[10],11000 ng·h/mL
same,inhibition,[11],0%
same,inhibition,[12],10%
same,inhibition,[13],5%
same,inhibition,[14],8%
same,Activity,T47D,Dose-dependent effect
same,inhibition,[15],14%
same,inhibition,[16],0%
same,inhibition,SiHa,Dose-dependent effect
same,inhibition,[17],0%
same,inhibition,[18],0%
